Assay results: ChEMBL document CHEMBL1933058, “5-(2-amino-pyrimidin-4-yl)-1H-pyrrole and 2-(2-amino-pyrimidin-4-yl)-1,5,6,7-tetrahydro-pyrrolo[3,2-c]pyridin-4-one derivatives as new classes of selective and orally available Polo-like kinase 1 inhibitors” (Bioorg Med Chem Lett, 2012)
Values after ≈ are worked out from the molar mass of the structure shown. Active and inactive are the calls of the source. The rule behind the calls is not given here.

Tests used:
Aurora kinase A = biological target: T1, Aurora kinase A (Homo sapiens, UniProt O14965); experiment: Inhibition of Aurora-A
T1 sequence (O14965 whole entry): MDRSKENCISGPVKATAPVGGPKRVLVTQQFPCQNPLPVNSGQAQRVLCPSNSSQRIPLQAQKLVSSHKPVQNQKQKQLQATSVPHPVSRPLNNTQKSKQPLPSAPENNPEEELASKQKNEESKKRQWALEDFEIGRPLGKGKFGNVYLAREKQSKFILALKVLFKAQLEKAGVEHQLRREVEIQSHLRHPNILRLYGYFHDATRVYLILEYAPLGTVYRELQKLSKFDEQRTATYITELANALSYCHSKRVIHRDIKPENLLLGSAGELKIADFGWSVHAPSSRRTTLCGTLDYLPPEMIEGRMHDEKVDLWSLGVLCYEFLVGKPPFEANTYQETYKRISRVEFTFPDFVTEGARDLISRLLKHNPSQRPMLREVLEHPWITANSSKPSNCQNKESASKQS

[1] = biological target: Tyrosine-protein kinase ABL1 (Homo sapiens, UniProt P00519); experiment: Inhibition of c-ABL
Aurora kinase B = Aurora kinase B (Homo sapiens, UniProt Q96GD4); experiment: Inhibition of Aurora-B
Chain of Aurora kinase B (Q96GD4 whole entry): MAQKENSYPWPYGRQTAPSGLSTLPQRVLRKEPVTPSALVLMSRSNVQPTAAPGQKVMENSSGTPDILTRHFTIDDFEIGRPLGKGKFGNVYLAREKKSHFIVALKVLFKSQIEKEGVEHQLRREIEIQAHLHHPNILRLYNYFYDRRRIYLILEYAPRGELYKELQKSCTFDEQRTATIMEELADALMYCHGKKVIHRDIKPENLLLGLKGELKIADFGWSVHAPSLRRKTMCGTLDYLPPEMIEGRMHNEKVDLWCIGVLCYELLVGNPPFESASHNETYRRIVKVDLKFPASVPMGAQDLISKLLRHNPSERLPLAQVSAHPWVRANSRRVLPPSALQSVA

[2] = biological target: Cyclin-dependent kinase 5 activator 1 (Homo sapiens, UniProt Q15078); experiment: Inhibition of CDK5/P25
Chain of Cyclin-dependent kinase 5 activator 1 (Q15078 whole entry): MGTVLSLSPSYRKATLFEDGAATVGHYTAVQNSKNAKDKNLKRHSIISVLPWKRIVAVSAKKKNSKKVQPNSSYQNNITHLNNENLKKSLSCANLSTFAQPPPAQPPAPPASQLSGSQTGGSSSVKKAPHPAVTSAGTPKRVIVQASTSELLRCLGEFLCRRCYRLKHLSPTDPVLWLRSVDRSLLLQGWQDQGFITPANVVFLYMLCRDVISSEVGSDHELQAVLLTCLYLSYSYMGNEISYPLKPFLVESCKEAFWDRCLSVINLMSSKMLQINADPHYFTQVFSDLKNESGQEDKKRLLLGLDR

[3] = biological target: Epidermal growth factor receptor (Homo sapiens, UniProt P04626+P00533+Q15303+P21860); experiment: Inhibition of EGFR1; format: protein assay
[4] = biological target: Fibroblast growth factor receptor 1 (Homo sapiens, UniProt P11362); experiment: Inhibition of FGFR1
Chain of Fibroblast growth factor receptor 1 (P11362 whole entry): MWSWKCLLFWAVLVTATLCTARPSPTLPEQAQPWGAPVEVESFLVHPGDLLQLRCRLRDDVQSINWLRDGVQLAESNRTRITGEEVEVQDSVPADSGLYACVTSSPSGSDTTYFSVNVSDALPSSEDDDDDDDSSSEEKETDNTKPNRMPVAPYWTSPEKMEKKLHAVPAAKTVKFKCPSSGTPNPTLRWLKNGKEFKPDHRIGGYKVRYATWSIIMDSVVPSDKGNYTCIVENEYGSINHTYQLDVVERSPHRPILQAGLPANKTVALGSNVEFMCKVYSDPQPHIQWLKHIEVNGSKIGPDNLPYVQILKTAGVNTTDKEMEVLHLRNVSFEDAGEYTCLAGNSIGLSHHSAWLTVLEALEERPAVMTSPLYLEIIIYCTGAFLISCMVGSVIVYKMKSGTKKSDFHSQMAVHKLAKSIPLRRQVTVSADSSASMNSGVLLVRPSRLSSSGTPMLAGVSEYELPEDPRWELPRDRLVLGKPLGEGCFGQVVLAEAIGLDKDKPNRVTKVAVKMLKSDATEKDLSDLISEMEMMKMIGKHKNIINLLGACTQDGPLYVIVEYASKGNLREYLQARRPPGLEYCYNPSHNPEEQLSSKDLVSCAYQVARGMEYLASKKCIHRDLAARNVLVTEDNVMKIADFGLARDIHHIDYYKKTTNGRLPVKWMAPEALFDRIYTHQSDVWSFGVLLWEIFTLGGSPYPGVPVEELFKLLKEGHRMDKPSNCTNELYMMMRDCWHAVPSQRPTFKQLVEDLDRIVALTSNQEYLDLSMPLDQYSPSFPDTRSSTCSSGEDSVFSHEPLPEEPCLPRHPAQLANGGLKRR

[5] = biological target: Glycogen synthase kinase-3 beta (Homo sapiens, UniProt P49841); experiment: Inhibition of GSK3-beta
Chain of Glycogen synthase kinase-3 beta (P49841 whole entry): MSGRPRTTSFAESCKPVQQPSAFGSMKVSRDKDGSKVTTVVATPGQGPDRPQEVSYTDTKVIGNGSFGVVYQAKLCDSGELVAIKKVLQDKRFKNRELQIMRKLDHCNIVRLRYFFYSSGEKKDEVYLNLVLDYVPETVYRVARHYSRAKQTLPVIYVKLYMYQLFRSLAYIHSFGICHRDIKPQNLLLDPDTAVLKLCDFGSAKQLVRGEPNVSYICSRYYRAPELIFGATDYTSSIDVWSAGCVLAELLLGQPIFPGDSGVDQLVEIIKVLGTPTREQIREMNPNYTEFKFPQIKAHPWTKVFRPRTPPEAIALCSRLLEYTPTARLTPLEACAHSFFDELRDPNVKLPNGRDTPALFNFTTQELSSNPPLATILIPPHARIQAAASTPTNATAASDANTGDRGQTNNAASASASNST

[6] = biological target: Tyrosine-protein kinase JAK2 (Homo sapiens, UniProt O60674); experiment: Inhibition of JAK2
[7] = biological target: Tyrosine-protein kinase Lck (Homo sapiens, UniProt P06239); experiment: Inhibition of LCK
Chain of Tyrosine-protein kinase Lck (P06239 whole entry): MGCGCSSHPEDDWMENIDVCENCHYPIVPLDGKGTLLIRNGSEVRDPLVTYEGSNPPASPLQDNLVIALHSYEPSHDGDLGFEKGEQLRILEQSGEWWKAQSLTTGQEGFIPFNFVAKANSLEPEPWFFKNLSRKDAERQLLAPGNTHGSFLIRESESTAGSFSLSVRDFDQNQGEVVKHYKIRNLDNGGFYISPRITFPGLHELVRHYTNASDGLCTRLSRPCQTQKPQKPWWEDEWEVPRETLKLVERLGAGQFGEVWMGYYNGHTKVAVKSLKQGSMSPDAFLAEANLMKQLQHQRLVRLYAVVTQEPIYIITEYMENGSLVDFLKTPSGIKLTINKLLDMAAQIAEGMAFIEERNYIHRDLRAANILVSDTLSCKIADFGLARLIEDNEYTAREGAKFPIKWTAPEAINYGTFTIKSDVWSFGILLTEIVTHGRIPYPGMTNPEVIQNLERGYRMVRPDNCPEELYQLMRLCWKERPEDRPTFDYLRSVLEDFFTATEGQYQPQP

[8] = biological target: Serine/threonine-protein kinase 26 (Homo sapiens, UniProt Q9P289); experiment: Inhibition of MST4
Chain of Serine/threonine-protein kinase 26 (Q9P289 whole entry): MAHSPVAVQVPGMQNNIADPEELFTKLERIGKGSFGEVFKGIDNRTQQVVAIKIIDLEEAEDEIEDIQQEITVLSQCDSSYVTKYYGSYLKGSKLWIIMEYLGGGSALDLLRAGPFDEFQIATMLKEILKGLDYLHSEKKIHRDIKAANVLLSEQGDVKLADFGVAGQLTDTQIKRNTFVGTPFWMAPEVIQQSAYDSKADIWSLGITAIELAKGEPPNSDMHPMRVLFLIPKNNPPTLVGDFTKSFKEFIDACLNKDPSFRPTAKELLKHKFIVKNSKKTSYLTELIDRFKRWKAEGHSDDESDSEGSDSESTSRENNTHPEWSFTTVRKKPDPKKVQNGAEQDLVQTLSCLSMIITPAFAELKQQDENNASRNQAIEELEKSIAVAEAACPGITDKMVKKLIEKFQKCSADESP

[9] = Inhibition of NIM
[10] = Inhibition of PDGFR
[11] = biological target: cAMP-dependent protein kinase catalytic subunit alpha (Homo sapiens, UniProt P17612); experiment: Inhibition of PKAalpha
[12] = biological target: High affinity nerve growth factor receptor (Homo sapiens, UniProt P04629); experiment: Inhibition of TRKA
Chain of High affinity nerve growth factor receptor (P04629 whole entry): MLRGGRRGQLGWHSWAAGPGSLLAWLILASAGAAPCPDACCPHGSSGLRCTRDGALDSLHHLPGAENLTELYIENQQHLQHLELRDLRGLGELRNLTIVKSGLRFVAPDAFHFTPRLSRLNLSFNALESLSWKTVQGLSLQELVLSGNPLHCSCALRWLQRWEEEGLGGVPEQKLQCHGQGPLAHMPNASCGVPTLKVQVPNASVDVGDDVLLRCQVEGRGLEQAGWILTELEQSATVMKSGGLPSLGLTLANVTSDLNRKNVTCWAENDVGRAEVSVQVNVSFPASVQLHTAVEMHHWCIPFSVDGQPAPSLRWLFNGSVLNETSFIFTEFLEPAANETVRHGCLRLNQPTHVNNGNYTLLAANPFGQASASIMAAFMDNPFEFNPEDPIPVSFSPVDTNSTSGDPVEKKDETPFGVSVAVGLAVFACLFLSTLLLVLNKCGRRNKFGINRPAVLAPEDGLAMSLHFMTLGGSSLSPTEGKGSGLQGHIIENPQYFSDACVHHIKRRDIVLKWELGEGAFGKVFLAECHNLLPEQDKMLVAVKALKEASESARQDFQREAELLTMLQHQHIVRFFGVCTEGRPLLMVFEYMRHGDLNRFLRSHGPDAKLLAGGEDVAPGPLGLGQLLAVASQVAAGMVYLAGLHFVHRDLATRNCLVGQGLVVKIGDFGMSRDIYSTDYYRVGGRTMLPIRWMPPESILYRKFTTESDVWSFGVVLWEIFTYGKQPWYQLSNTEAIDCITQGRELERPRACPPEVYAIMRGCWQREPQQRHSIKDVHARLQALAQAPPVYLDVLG

[13] = biological target: Vascular endothelial growth factor receptor 2 (Homo sapiens, UniProt P35968); experiment: Inhibition of VEGFR2
Chain of Vascular endothelial growth factor receptor 2 (P35968 whole entry): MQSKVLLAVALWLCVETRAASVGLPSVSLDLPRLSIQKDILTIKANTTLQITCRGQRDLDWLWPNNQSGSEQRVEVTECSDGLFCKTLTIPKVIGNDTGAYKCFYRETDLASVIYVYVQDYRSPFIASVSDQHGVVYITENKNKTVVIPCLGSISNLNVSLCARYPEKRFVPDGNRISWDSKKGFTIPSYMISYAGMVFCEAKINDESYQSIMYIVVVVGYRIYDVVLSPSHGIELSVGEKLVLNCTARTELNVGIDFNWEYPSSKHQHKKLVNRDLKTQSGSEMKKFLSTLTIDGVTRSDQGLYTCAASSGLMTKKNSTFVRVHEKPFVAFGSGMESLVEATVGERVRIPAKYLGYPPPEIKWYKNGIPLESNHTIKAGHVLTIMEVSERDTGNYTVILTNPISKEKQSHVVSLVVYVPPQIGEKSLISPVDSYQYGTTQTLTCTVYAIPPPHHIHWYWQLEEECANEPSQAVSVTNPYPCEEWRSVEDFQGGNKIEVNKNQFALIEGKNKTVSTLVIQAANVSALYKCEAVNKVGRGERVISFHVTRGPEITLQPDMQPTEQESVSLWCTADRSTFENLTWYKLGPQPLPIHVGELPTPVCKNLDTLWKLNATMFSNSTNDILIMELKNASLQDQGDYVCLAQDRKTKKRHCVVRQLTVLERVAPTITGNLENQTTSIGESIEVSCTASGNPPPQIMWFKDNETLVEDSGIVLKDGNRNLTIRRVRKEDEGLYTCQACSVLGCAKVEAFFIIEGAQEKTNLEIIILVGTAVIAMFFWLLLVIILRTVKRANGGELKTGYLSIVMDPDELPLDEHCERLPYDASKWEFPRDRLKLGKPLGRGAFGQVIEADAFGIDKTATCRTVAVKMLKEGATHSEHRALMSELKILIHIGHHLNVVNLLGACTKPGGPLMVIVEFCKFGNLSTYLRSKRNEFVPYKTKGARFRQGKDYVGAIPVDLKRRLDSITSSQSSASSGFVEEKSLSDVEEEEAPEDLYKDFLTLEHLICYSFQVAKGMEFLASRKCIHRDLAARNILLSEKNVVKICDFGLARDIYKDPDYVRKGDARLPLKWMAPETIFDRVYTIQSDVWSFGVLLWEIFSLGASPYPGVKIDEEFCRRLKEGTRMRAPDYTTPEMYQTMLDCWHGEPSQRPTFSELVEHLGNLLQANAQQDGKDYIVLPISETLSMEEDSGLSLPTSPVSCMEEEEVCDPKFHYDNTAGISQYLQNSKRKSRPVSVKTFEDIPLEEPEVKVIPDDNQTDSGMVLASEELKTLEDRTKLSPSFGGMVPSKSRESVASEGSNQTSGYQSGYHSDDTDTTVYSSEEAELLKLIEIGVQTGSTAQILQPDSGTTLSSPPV

A-375 = experiment: Antiproliferative activity against human A375 cells; format: functional, cell-based
LNCaP = experiment: Antiproliferative activity against human LNCAP cells; format: functional, cell-based
A2780 = experiment: Cell cycle arrest in human A2780 cells assessed as increase of phospho Ser10 histone H3 level at 0.05 to 5 uM after 1 hr by Western blotting analysis; format: functional, cell-based
In short: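 A2780 cells got 1 h exposure at 0.05, 0.5 and 5 µM, with nocodazole-treated cells as comparator. Western blot was used to probe the PLK1 substrate marker pSer46 TCTP and the mitotic marker pSer10 histone H3.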

Caco-2 = experiment: Apparent permeability across human Caco2 cells; format: ADME, cell-based
[14] = Intrinsic clearance in human liver microsomes at 1 uM; format: ADME, Microsome; settings: read-out: CLH
[15] = Solubility of the compound at pH 7; format: physicochemical; settings: buffer
[16] = Terminal half life in Nu/Nu Balb Harlan mouse at 10 mg/kg, po; format: ADME, organism-based; design: dose 10 mg/kg, route oral; settings: in vivo, read-out: beta t1/2 (converted)
[17] = Oral bioavailability in Nu/Nu Balb Harlan mouse at 10 mg/kg; format: ADME, organism-based; settings: in vivo

Work on `CN1CCN(c2ccc(OC(F)(F)F)c(Nc3nccc(-c4cc5c(n4C)CCNC5=O)n3)c2)CC1` yielded an IC50 (Aurora kinase A) greater than 10 µM, an IC50 [1] greater than 10 µM and an IC50 (Aurora kinase B) greater than 10 µM. The IC50 [2] was greater than 10 µM, the IC50 [3] was greater than 10 µM and the IC50 [4] was greater than 10 µM. It also gave an IC50 [5] greater than 10 µM, an IC50 [6] greater than 10 µM and an IC50 [7] greater than 10 µM. For the same compound, the IC50 [8] was greater than 10 µM, the IC50 [9] was greater than 10 µM and the IC50 [10] was greater than 10 µM. For the same compound, the IC50 [11] was greater than 10 µM, the IC50 [12] was greater than 10 µM and the IC50 [13] was greater than 10 µM. For the same compound, the IC50 (A-375) was 0.027 µM, the IC50 (LNCaP) was 0.026 µM and the Activity (A2780) was “Active”. For the same compound, the Papp (Caco-2) was “permeable”, the CLint scaled at 1 µM [14] was 16.5 mL/min/kg and the solubility [15] was 163 µM (≈ 81.7 µg/mL). The half-life [16] was 1.4 h and the bioavailability [17] was 52%.
